Active and inactive are the calls of the source.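 How the source made its calls, unless noted: active means mean duplicate potentiation above the buffer control mean plus 5 SD of buffer wells; inactive means the rest.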

Sequence of Potassium voltage-gated channel subfamily KQT member 1 (Homo sapiens) (P51787 whole entry, looked up): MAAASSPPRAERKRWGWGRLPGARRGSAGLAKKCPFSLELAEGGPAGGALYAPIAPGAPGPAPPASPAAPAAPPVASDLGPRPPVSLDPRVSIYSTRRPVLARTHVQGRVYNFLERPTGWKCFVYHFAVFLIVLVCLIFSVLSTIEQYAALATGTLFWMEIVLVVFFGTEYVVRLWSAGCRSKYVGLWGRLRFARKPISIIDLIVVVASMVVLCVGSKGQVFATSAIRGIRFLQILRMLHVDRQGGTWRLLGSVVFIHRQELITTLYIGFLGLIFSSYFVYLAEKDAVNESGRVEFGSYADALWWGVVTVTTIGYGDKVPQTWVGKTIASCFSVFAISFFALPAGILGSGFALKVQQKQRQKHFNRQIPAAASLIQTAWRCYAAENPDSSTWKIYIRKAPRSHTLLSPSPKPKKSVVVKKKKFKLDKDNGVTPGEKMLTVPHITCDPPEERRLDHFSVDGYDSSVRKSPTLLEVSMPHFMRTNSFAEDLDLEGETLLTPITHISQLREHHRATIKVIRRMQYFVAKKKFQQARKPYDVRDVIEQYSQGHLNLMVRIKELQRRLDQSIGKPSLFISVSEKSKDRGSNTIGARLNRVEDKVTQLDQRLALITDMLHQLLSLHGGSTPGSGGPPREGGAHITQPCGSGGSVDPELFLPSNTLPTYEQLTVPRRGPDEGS

One assay concerns the target Potassium voltage-gated channel subfamily KQT member 1 (Homo sapiens) (UniProt P51787). The assay can be described thus: enhancement of KCNQ1 channel thallium flux – FluxOR thallium flux, CHO cells, duplicates, confirmation (AID 493007;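 active means potentiation averaged over duplicate wells exceeding buffer-only control mean by more than 3 SD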;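 on outcome: cells depolarized by a potassium plus thallium sulfate stimulus after compound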;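 on potentiation: 0% = buffer-only wells and 100% = R-L3 activator control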). The settings on record: KCNQ1 cell line, FluxOR thallium flux fluorescence, at 10 µM; hits give high values, % of reference activator effect, buffer zero. A digest of the protocol:
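Assay system: CHO cells carrying KCNQ1 | Controls: Buffer and R-L3 controls | Schedule: FluxOR dye loading 90 min, compound exposure 20 min, room temperature | Read-out: Baseline-normalized fluorescence change, percent of buffer-to-R-L3 range | Replicates: Each compound tested in duplicate | Technique: Kinetic thallium influx fluorescence with FluxOR dye, 10 s baseline, 110 s post-stimulus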
In the case of `COC(=O)C1=C(C(=O)OC)[C@@H]2N(C)c3ccccc3[C@@]23C[C@@H](C(=O)OC)N(C(=O)c2ccc(Br)cc2)C3=N1`, the potentiation was 104% (active).

Regarding `O=c1[nH]cc(-c2ccccc2)c(=O)[nH]1`, the outcome was inactive.

In the case of `COC(=O)C1SCC2C(=O)N(Cc3ccc(F)cc3)CC(=O)N21` (stereo not given), the potentiation was 46.5% (active).

Regarding `CCN(CC)C(=S)NC(=O)c1ccc(OC)c(Br)c1`, the potentiation is 63.5% (active).

For the molecule `CCC1CCCCN1C(=S)NC(=O)c1cccc([N+](=O)[O-])c1` (stereo not given), the potentiation is 57% (active).

As to `CC(C)N(C(=O)CSc1ncnc2sc(-c3ccccc3)cc12)C(C)C`, the result was inactive.

As to `COC(=O)c1sc(-c2ccc(C(C)(C)C)cc2)cc1NC(=O)/C=C/C(=O)O`, the potentiation was 130% (active).

Regarding `O=C(Cn1c(=O)c2c(ncn2Cc2ccccc2)n(Cc2ccccc2)c1=O)N1CCc2ccccc21`, the result was inactive.

Consider `Cc1ccnc(NS(=O)(=O)c2ccc(NC(=O)C34CC5CC(CC(C5)C3)C4)cc2)n1`, for which the result was inactive.

Consider `O=C(NNc1nc2c(F)cc(F)cc2s1)c1ccccc1`, for which the result was inactive.

In the case of `COc1ccc(OC)c(/C=C2\SC(=S)N(NS(=O)(=O)c3ccc(C)cc3)C2=O)c1`, the potentiation is 102% (active).

As for `Cc1ccc(-c2csc(NC(=S)NC(=O)c3ccco3)n2)cc1`, the potentiation is 71% (active).

With `Fc1cccc(/C=N/Nc2ccc3ccccc3n2)c1`, the result was inactive.

With `COCCNC(=O)CN(C)S(=O)(=O)c1ccc(Br)cc1`, the outcome was inactive.

Turning to `O=C(CCN1CCCCCC1)Nc1ccc(F)cc1`, the result was inactive.

In the case of `CCC/C=N/NC(=O)c1[nH]c2c([N+](=O)[O-])cccc2c1C`, the outcome was inactive.

Regarding `Cc1ccccc1-c1nc(Cc2ccc(Cl)cc2)no1`, the outcome was inactive.

With `O=C(NC(=S)N1CCCc2ccccc21)c1ccc([N+](=O)[O-])cc1`, the potentiation is 82% (active).

Turning to `CC(CCc1ccccc1)NC(=S)NC(=O)c1ccco1` (stereo not given), the potentiation is 69.5% (active).

Consider `O=C(O)CCC(=O)Nc1ccc(S(=O)(=O)c2ccc(NC(=O)CCC(=O)O)cc2)cc1`, for which the result was inactive.

As to `CCOc1ccccc1NC(=O)C(=O)CC(=O)c1cccc(OC)c1`, the potentiation is 87% (active).

With `COc1ccc(NC2=NC3(CCCCC3)N=C(N)N2)cc1`, the outcome was inactive.

As to `CCOc1ccc(C(=O)C(CCC(CN(C)C)C(=O)c2ccc(OCC)cc2)CN(C)C)cc1` (stereo not given), the potentiation is 34.5% (active).

With `CC(C)C(NC(=O)Nc1ccccc1)C(=O)Nc1cccc(S(=O)(=O)N(C)C)c1` (stereo not given), the potentiation is 67.5% (active).

For the molecule `CC(C)Cn1c(=O)c(C(=O)N/N=C/c2cccc(F)c2)c(O)c2ccccc21`, the result was inactive.

Take `O=C(NCc1ccco1)C1CC(c2ccc(Cl)cc2)=NO1` (stereo not given): the outcome was inactive.

As to `CC(C)c1ccc(NC(=O)C2CC(=O)N=C(N)S2)cc1` (stereo not given), the potentiation was 41.5% (active).

For `CCCS(=O)(=O)c1c(S(=O)(=O)CCC)c2ccc(C(N)=O)cn2c1C(=O)c1ccccc1`, the outcome was inactive.

For the molecule `O=C(CN(Cc1ccccc1Cl)C(=O)c1csnn1)NC1CCCC1`, the outcome was inactive.

For `CC(C)(C)c1ccc(C(=O)NC(=S)Nc2nc3c(s2)CCCC3)cc1`, the potentiation was 91% (active).

As for `Cc1cccc(-n2c(C)cc(/C=N/NC(N)=S)c2C)c1`, the outcome was inactive.

On to `CCOC(=O)C1=NN(C(=O)c2ccc(OC)cc2)C(O)(c2ccc(Cl)cc2)C1` (stereo not given), for which the potentiation is 136% (active).

For `Cc1ccc(C)c(NS(=O)(=O)c2cc(C(=O)NCc3ccccn3)ccc2Cl)c1`, the result was inactive.

Regarding `Cc1ccc(C(=O)Nc2nnn(C)n2)cc1`, the result was inactive.

In the case of `O=C(CCOc1ccccc1)Nc1ccnn1C1CCN(Cc2ccc(CO)o2)CC1`, the result was inactive.

In the case of `NS(=O)(=O)c1ccc(CCNC(=O)COC(=O)c2cc([N+](=O)[O-])ccc2N2CCOCC2)cc1`, the result was inactive.

`Cc1ccc(C(=O)N2CCNC(=O)C2CC(=O)Nc2ccc(F)cc2)cc1C` (stereo not given): the potentiation was 37.5% (active).

Regarding `O=C(NNc1ncc(C(F)(F)F)cc1Cl)c1c(Cl)cccc1Cl`, the outcome was inactive.

Regarding `Cc1cc2n(n1)SC(Nc1ccc(F)c(Cl)c1)N2` (stereo not given), the result was inactive.

Consider `COC(=O)c1c(NC(=O)c2ccccc2)sc(C(=O)c2ccccc2)c1C`, for which the outcome was inactive.

In a further assay the target is Potassium voltage-gated channel subfamily KQT member 2 (Rattus norvegicus) (UniProt O88943). The assay is described as follows: KCNQ2 thallium flux enhancement – KCNQ2-CHO-K1 cells, selectivity assay for KCNQ1 potentiator project (AID 493009).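 Further: assay conditions were tuned for KCNQ1 rather than KCNQ2 modulators; signal is max minus min fluorescence divided by baseline after thallium stimulus.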 The settings on record: FluxOR thallium flux fluorescence, at 10 µM; hits give high values, scaled: buffer 0, activator control 100.
Sequence of Potassium voltage-gated channel subfamily KQT member 2 (Rattus norvegicus) (O88943 whole entry, looked up): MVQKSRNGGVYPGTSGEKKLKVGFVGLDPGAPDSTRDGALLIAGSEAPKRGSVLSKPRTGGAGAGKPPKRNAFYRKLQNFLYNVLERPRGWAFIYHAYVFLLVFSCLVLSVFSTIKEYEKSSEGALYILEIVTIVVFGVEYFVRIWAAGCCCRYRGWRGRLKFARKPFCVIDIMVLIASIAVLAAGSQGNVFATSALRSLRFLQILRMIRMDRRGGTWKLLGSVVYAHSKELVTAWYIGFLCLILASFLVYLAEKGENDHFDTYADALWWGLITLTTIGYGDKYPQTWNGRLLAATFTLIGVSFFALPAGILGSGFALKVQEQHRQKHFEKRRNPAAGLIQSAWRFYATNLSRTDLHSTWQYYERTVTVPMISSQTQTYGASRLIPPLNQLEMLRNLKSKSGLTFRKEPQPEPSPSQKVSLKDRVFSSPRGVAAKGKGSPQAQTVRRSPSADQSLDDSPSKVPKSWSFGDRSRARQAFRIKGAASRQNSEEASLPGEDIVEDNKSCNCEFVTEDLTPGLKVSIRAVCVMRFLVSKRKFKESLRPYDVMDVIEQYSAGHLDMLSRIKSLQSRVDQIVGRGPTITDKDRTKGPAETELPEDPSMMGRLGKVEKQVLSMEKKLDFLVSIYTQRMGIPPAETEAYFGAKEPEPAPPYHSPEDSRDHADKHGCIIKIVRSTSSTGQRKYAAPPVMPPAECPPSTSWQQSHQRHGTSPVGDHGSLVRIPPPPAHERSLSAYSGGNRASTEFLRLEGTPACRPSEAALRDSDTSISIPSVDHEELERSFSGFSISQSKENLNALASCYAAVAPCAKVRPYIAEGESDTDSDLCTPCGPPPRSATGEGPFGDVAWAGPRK
`COC(=O)C1=C(C(=O)OC)[C@@H]2N(C)c3ccccc3[C@@]23C[C@@H](C(=O)OC)N(C(=O)c2ccc(Br)cc2)C3=N1`: the potentiation is 204% (active).

Consider `O=c1[nH]cc(-c2ccccc2)c(=O)[nH]1`, for which the outcome was inactive.

Consider `COC(=O)C1SCC2C(=O)N(Cc3ccc(F)cc3)CC(=O)N21` (stereo not given), for which the potentiation was 178% (active).

Turning to `CCN(CC)C(=S)NC(=O)c1ccc(OC)c(Br)c1`, the potentiation is 209% (active).

For `CCC1CCCCN1C(=S)NC(=O)c1cccc([N+](=O)[O-])c1` (stereo not given), the potentiation was 284% (active).

As for `CC(C)N(C(=O)CSc1ncnc2sc(-c3ccccc3)cc12)C(C)C`, the result was inactive.

As for `COC(=O)c1sc(-c2ccc(C(C)(C)C)cc2)cc1NC(=O)/C=C/C(=O)O`, the potentiation is 320% (active).

Take `O=C(Cn1c(=O)c2c(ncn2Cc2ccccc2)n(Cc2ccccc2)c1=O)N1CCc2ccccc21`: the result was inactive.

As for `Cc1ccnc(NS(=O)(=O)c2ccc(NC(=O)C34CC5CC(CC(C5)C3)C4)cc2)n1`, the outcome was inactive.

On to `O=C(NNc1nc2c(F)cc(F)cc2s1)c1ccccc1`, for which the outcome was inactive.

Turning to `COc1ccc(OC)c(/C=C2\SC(=S)N(NS(=O)(=O)c3ccc(C)cc3)C2=O)c1`, the potentiation is 240% (active).

As to `Cc1ccc(-c2csc(NC(=S)NC(=O)c3ccco3)n2)cc1`, the potentiation was 164% (active).

For `Fc1cccc(/C=N/Nc2ccc3ccccc3n2)c1`, the result was inactive.

Turning to `COCCNC(=O)CN(C)S(=O)(=O)c1ccc(Br)cc1`, the result was inactive.

With `O=C(CCN1CCCCCC1)Nc1ccc(F)cc1`, the outcome was inactive.

For `CCC/C=N/NC(=O)c1[nH]c2c([N+](=O)[O-])cccc2c1C`, the result was inactive.

With `Cc1ccccc1-c1nc(Cc2ccc(Cl)cc2)no1`, the result was inactive.

For `O=C(NC(=S)N1CCCc2ccccc21)c1ccc([N+](=O)[O-])cc1`, the potentiation was 247% (active).

Take `CC(CCc1ccccc1)NC(=S)NC(=O)c1ccco1` (stereo not given): the potentiation is 251% (active).

Consider `O=C(O)CCC(=O)Nc1ccc(S(=O)(=O)c2ccc(NC(=O)CCC(=O)O)cc2)cc1`, for which the outcome was inactive.

On to `CCOc1ccccc1NC(=O)C(=O)CC(=O)c1cccc(OC)c1`, for which the potentiation is 280% (active).

On to `COc1ccc(NC2=NC3(CCCCC3)N=C(N)N2)cc1`, for which the outcome was inactive.

Take `CCOc1ccc(C(=O)C(CCC(CN(C)C)C(=O)c2ccc(OCC)cc2)CN(C)C)cc1` (stereo not given): the potentiation is 152% (active).

As to `CC(C)C(NC(=O)Nc1ccccc1)C(=O)Nc1cccc(S(=O)(=O)N(C)C)c1` (stereo not given), the potentiation was 232% (active).

As for `CC(C)Cn1c(=O)c(C(=O)N/N=C/c2cccc(F)c2)c(O)c2ccccc21`, the outcome was inactive.

`O=C(NCc1ccco1)C1CC(c2ccc(Cl)cc2)=NO1` (stereo not given): the outcome was inactive.

In the case of `CC(C)c1ccc(NC(=O)C2CC(=O)N=C(N)S2)cc1` (stereo not given), the potentiation was 227% (active).

`CCCS(=O)(=O)c1c(S(=O)(=O)CCC)c2ccc(C(N)=O)cn2c1C(=O)c1ccccc1`: the outcome was inactive.

Regarding `O=C(CN(Cc1ccccc1Cl)C(=O)c1csnn1)NC1CCCC1`, the outcome was inactive.

With `CC(C)(C)c1ccc(C(=O)NC(=S)Nc2nc3c(s2)CCCC3)cc1`, the potentiation was 217% (active).

Turning to `Cc1cccc(-n2c(C)cc(/C=N/NC(N)=S)c2C)c1`, the outcome was inactive.

In the case of `CCOC(=O)C1=NN(C(=O)c2ccc(OC)cc2)C(O)(c2ccc(Cl)cc2)C1` (stereo not given), the potentiation is 428% (active).

As for `Cc1ccc(C)c(NS(=O)(=O)c2cc(C(=O)NCc3ccccn3)ccc2Cl)c1`, the outcome was inactive.

For `Cc1ccc(C(=O)Nc2nnn(C)n2)cc1`, the result was inactive.

With `O=C(CCOc1ccccc1)Nc1ccnn1C1CCN(Cc2ccc(CO)o2)CC1`, the outcome was inactive.

In the case of `NS(=O)(=O)c1ccc(CCNC(=O)COC(=O)c2cc([N+](=O)[O-])ccc2N2CCOCC2)cc1`, the outcome was inactive.

As to `Cc1ccc(C(=O)N2CCNC(=O)C2CC(=O)Nc2ccc(F)cc2)cc1C` (stereo not given), the result was inactive.

With `O=C(NNc1ncc(C(F)(F)F)cc1Cl)c1c(Cl)cccc1Cl`, the outcome was inactive.

For `Cc1cc2n(n1)SC(Nc1ccc(F)c(Cl)c1)N2` (stereo not given), the outcome was inactive.

`COC(=O)c1c(NC(=O)c2ccccc2)sc(C(=O)c2ccccc2)c1C`: the result was inactive.

Values taken from PubChem BioAssay.
